In ChEMBL document CHEMBL2413015, “Synthesis, evaluation and molecular dynamics study of some new 4-aminopyridine semicarbazones as an antiamnesic and cognition enhancing agents” (Bioorg Med Chem, 2013):

Key:
Rattus norvegicus [1] = experiment: Toxicity in albino rat assessed as mortality upto 100 mg/kg after 30 mins to 48 hrs; assay type: organism-based; design: dose 100 mg/kg; settings: in vivo
Outline: (§1)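 Acute toxicity followed OECD guidelines. Nulliparous, non-pregnant female albino rats (120–150 g) were fasted overnight with water ad libitum. Graded oral doses up to 100 mg/kg were given in 0.3% carboxymethyl cellulose. Rats were observed continuously for 30 min, at 2 h and up to 48 h for behavioural or autonomic changes, tremors, convulsions, salivation, diarrhoea, sleep, lacrimation, cardiovascular signs, feeding and mortality.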

Rattus norvegicus [2] = experiment: Toxicity in albino rat assessed as change in normal behavioral response upto 100 mg/kg after 30 mins to 48 hrs; assay type: organism-based; design: dose 100 mg/kg; settings: in vivo; outline: as §1
Rattus norvegicus [3] = experiment: Cognitive enhancing effect in po dosed Wistar rat assessed as reversal of learning impairment measured as transfer latency administered for 8 days by elevated plus maze test; assay type: functional, organism-based
Outline: (§2)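 Oral dosing at 5 or 10 mg/kg for 8 days, suspended in 0.3% carboxymethyl cellulose; vehicle-treated controls. Transfer latency on elevated plus maze measured on first and second days of exposure (treatment days 7 and 8). Mean ± SEM, n = 6, one-way ANOVA versus vehicle control.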

Rattus norvegicus [4] = experiment: Cognitive enhancing effect in Wistar rat assessed as reversal of learning impairment measured as transfer latency at 10 mg/kg, po for 8 days measured on second day of test by elevated plus maze test (reference value: 66.824 +/- 0.47 seconds); assay type: functional; outline: as §2
Rattus norvegicus [5] = experiment: Cognitive enhancing effect in Wistar rat assessed as reversal of learning impairment measured as transfer latency at 5 mg/kg, po for 8 days measured on second day of test by elevated plus maze test (reference value: 66.824 +/- 0.47 seconds); assay type: functional; outline: as §2
Rattus norvegicus [6] = experiment: Cognitive enhancing effect in Wistar rat assessed as reversal of learning impairment measured as transfer latency at 10 mg/kg, po for 8 days measured on first day of test by elevated plus maze test (reference value: 70.846 +/- 0.76 seconds); assay type: functional; outline: as §2
Rattus norvegicus [7] = experiment: Cognitive enhancing effect in Wistar rat assessed as reversal of learning impairment measured as transfer latency at 5 mg/kg, po for 8 days measured on first day of test by elevated plus maze test (reference value: 70.846 +/- 0.76 seconds); assay type: functional; outline: as §2
Rattus norvegicus [8] = experiment: Activity at AChE in Charles Foster rat hypothalamus assessed as substrate hydrolyzed per mg of protein at 10 mg/kg, po for 8 days by Ellman's method (reference value: 40.50 +/- 0.76 mol/min); assay type: functional
Rattus norvegicus [9] = experiment: Activity at AChE in Charles Foster rat hypothalamus assessed as substrate hydrolyzed per mg of protein at 5 mg/kg, po for 8 days by Ellman's method (reference value: 40.50 +/- 0.76 mol/min); assay type: functional
Rattus norvegicus [10] = experiment: Activity at AChE in Charles Foster rat hippocampus assessed as substrate hydrolyzed per mg of protein at 10 mg/kg, po for 8 days by Ellman's method (reference value: 47.50 +/- 0.84 mol/min); assay type: functional
Rattus norvegicus [11] = experiment: Activity at AChE in Charles Foster rat hippocampus assessed as substrate hydrolyzed per mg of protein at 5 mg/kg, po for 8 days by Ellman's method (reference value: 47.50 +/- 0.84 mol/min); assay type: functional
Rattus norvegicus [12] = experiment: Activity at AChE in Charles Foster rat prefrontal cortex assessed as substrate hydrolyzed per mg of protein at 10 mg/kg, po for 8 days by Ellman's method (reference value: 45.83 +/- 0.94 mol/min); assay type: functional
Rattus norvegicus [13] = experiment: Activity at AChE in Charles Foster rat prefrontal cortex assessed as substrate hydrolyzed per mg of protein at 5 mg/kg, po for 8 days by Ellman's method (reference value: 45.83 +/- 0.94 mol/min); assay type: functional
Rattus norvegicus [14] = experiment: Cognitive enhancing effect in Charles Foster rat assessed as reversal of scopolamine-induced amnesia measured as transfer latency at 10 mg/kg, po for 8 days administered 1 hr prior to scopolamine-challenge on day 7 measured on day 8 by elevated plus maze test (reference value: 62.17 +/- 0.47 seconds); assay type: functional
Rattus norvegicus [15] = experiment: Cognitive enhancing effect in Charles Foster rat assessed as reversal of scopolamine-induced amnesia measured as transfer latency at 5 mg/kg, po for 8 days administered 1 hr prior to scopolamine-challenge on day 7 measured on day 8 by elevated plus maze test (reference value: 62.17 +/- 0.47 seconds); assay type: functional
Rattus norvegicus [16] = experiment: (§3) Cognitive enhancing effect in Charles Foster rat assessed as reversal of scopolamine-induced amnesia measured as transfer latency at 10 mg/kg, po for 8 days administered 1 hr prior to scopolamine-challenge on day 7 measured on same day by elevated plus maze test (reference value: 67.83 +/- 0.94 seconds); assay type: functional
Rattus norvegicus [17] = experiment: as §3, with “5” for “10”; assay type: functional
Cholinesterase [18] = target: T1, Cholinesterase (Homo sapiens, UniProt P06276); experiment: Non competitive inhibition of human serum BChE using butyrylthiocholine iodide as substrate by Lineweaver-Burk plot analysis
T1 sequence (P06276 whole entry): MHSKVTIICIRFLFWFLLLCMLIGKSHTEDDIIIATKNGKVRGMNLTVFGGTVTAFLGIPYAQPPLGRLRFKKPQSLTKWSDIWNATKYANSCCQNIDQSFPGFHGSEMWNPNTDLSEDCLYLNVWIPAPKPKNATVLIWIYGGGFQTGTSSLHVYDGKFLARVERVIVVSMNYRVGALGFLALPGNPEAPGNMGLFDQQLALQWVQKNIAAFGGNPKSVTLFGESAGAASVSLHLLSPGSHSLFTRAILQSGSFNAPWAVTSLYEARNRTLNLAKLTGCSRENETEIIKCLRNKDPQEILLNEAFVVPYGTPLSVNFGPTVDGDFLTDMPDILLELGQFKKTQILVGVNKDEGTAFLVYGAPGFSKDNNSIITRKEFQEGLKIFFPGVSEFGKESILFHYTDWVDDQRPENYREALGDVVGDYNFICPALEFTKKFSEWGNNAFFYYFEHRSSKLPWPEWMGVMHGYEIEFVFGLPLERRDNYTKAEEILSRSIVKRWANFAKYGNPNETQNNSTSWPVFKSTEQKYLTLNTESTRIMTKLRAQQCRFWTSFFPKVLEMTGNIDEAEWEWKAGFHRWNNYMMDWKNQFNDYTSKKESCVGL
Outline: (§4)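 Ellman assay in phosphate buffer pH 8 with a fixed amount of cholinesterase. Thiocholine substrate was varied from below to above, but near, Km, with or without inhibitor. Inhibition type was assigned from Lineweaver–Burk plots.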

Acetylcholinesterase [19] = target: T2, Acetylcholinesterase (Electrophorus electricus, UniProt O42275); experiment: Competitive inhibition of electric eel AChE using acetylthiocholine iodide as substrate by Lineweaver-Burk plot analysis; outline: as §4
T2 sequence (O42275 whole entry): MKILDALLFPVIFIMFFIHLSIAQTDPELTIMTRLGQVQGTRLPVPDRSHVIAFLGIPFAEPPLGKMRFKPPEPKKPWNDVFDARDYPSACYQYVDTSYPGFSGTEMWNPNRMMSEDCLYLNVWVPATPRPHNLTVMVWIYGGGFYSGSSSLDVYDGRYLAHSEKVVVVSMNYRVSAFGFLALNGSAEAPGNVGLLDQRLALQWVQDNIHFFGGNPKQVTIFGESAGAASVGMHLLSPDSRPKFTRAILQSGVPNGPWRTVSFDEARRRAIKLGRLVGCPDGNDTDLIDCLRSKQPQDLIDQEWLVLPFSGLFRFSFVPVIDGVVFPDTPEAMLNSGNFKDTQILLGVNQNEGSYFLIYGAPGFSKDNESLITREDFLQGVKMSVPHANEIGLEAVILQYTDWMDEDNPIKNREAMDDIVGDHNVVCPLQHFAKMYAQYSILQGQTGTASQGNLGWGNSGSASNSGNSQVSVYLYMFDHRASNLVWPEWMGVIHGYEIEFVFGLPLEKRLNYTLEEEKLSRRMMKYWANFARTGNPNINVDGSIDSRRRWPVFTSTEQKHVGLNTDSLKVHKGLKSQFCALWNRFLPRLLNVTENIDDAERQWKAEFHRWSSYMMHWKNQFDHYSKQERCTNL

[20] = Selectivity ratio of IC50 for human serum BChE to IC50 for electric eel AChE
Outline: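 Ratio of IC50 (BChE) to IC50 (AChE). Both came from Ellman assays at 0.1 M phosphate pH 8.0 and 0.02 unit/mL enzyme: AChE (stock in phosphate buffer) with acetylthiocholine, human serum BChE (stock in 0.1% gelatine) with butyrylthiocholine.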

Cholinesterase [21] = target: T1, Cholinesterase; experiment: Inhibition of human serum BChE using butyrylthiocholine iodide as substrate preincubated for 20 mins prior to substrate addition by Ellman's method
Outline: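 Human serum BChE was dissolved in 0.1% gelatine. The final mix held 0.1 M phosphate pH 8.0, DTNB, 0.02 unit/mL enzyme and butyrylthiocholine iodide. Five inhibitor concentrations spanning 20–80% inhibition were preincubated with enzyme for 20 min at 37 °C, then substrate was added. Rate was read at 412 nm over 5 min against an enzyme-free blank. Each point was run in triplicate, and IC50 was read graphically from log concentration–% inhibition curves.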

Acetylcholinesterase [22] = target: T2, Acetylcholinesterase; experiment: Inhibition of electric eel AChE using acetylthiocholine iodide as substrate preincubated for 20 mins prior to substrate addition by Ellman's method
Cholinesterase [23] = target: T1, Cholinesterase; experiment: Competitive inhibition of human serum BChE using butyrylthiocholine iodide as substrate by Lineweaver-Burk plot analysis; outline: as §4

O=C(N/N=C/c1ccc(O)cc1O)Nc1ccncc1
Activity (Rattus norvegicus [1]): Non-toxic
Activity (Rattus norvegicus [2]): Non-toxic
Activity (Rattus norvegicus [3]): Dose-dependent effect
Time (Rattus norvegicus [4]): 40.33 s
Time (Rattus norvegicus [5]): 42.5 s
Time (Rattus norvegicus [6]): 49.17 s
Time (Rattus norvegicus [7]): 51 s
Activity (Rattus norvegicus [8]): 32.5 mol/min
Activity (Rattus norvegicus [9]): 34.83 mol/min
Activity (Rattus norvegicus [10]): 35.03 mol/min
Activity (Rattus norvegicus [11]): 37.5 mol/min
Activity (Rattus norvegicus [12]): 34.83 mol/min
Activity (Rattus norvegicus [13]): 36.17 mol/min
Time (Rattus norvegicus [14]): 57.67 s
Time (Rattus norvegicus [15]): 61.83 s
Time (Rattus norvegicus [16]): 65.17 s
Time (Rattus norvegicus [17]): 65.57 s
Ki (Cholinesterase [18]): 72.7 µM
Ki (Acetylcholinesterase [19]): 3.56 µM
Ratio IC50 [20]: 13.7
IC50 (Cholinesterase [21]): 58.2 µM
IC50 (Acetylcholinesterase [22]; read-out: IC50): 4.26 µM

NC(=O)Nc1ccncc1
Activity (Rattus norvegicus [1]): Non-toxic
Activity (Rattus norvegicus [2]): Non-toxic
Activity (Rattus norvegicus [3]): Dose-dependent effect
Time (Rattus norvegicus [4]): 60.17 s
Time (Rattus norvegicus [5]): 61.25 s
Time (Rattus norvegicus [6]): 65.12 s
Time (Rattus norvegicus [7]): 66.2 s
Activity (Rattus norvegicus [8]): 37.33 mol/min
Activity (Rattus norvegicus [9]): 37.5 mol/min
Activity (Rattus norvegicus [10]): 44.17 mol/min
Activity (Rattus norvegicus [11]): 44.5 mol/min
Activity (Rattus norvegicus [12]): 42.5 mol/min
Activity (Rattus norvegicus [13]): 43 mol/min
Time (Rattus norvegicus [14]): 73 s
Time (Rattus norvegicus [15]): 75 s
Time (Rattus norvegicus [16]): 77.83 s
Time (Rattus norvegicus [17]): 80.83 s
IC50 (Cholinesterase [21]): > 1000 µM
IC50 (Acetylcholinesterase [22]; read-out: IC50): 274 µM

COc1ccc(/C=N/NC(=O)Nc2ccncc2)cc1OC
Activity (Rattus norvegicus [1]): Non-toxic
Activity (Rattus norvegicus [2]): Non-toxic
Activity (Rattus norvegicus [3]): Dose-dependent effect
Time (Rattus norvegicus [4]): 40.5 s
Time (Rattus norvegicus [5]): 44.5 s
Time (Rattus norvegicus [6]): 49.33 s
Time (Rattus norvegicus [7]): 52.17 s
Activity (Rattus norvegicus [8]): 33.17 mol/min
Activity (Rattus norvegicus [9]): 35.33 mol/min
Activity (Rattus norvegicus [10]): 35.83 mol/min
Activity (Rattus norvegicus [11]): 38.17 mol/min
Activity (Rattus norvegicus [12]): 35.17 mol/min
Activity (Rattus norvegicus [13]): 36.87 mol/min
Time (Rattus norvegicus [14]): 57.17 s
Time (Rattus norvegicus [15]): 62.17 s
Time (Rattus norvegicus [16]): 64.83 s
Time (Rattus norvegicus [17]): 67.17 s
Ki (Cholinesterase [23]): 283 µM
Ki (Acetylcholinesterase [19]): 10.3 µM
Ratio IC50 [20]: 33.6
IC50 (Cholinesterase [21]): 426 µM
IC50 (Acetylcholinesterase [22]; read-out: IC50): 12.7 µM

COc1cc(/C=N/NC(=O)Nc2ccncc2)ccc1O
Activity (Rattus norvegicus [1]): Non-toxic
Activity (Rattus norvegicus [2]): Non-toxic
Activity (Rattus norvegicus [3]): Dose-dependent effect
Time (Rattus norvegicus [4]): 40.5 s
Time (Rattus norvegicus [5]): 46.17 s
Time (Rattus norvegicus [6]): 49.67 s
Time (Rattus norvegicus [7]): 52 s
Activity (Rattus norvegicus [8]): 33.67 mol/min
Activity (Rattus norvegicus [9]): 35.83 mol/min
Activity (Rattus norvegicus [10]): 36.83 mol/min
Activity (Rattus norvegicus [11]): 39.5 mol/min
Activity (Rattus norvegicus [12]): 35.5 mol/min
Activity (Rattus norvegicus [13]): 36.62 mol/min
Time (Rattus norvegicus [14]): 57.87 s
Time (Rattus norvegicus [15]): 64.5 s
Time (Rattus norvegicus [16]): 65 s
Time (Rattus norvegicus [17]): 68.17 s
Ki (Cholinesterase [18]): 446 µM
Ki (Acetylcholinesterase [19]): 20.5 µM
Ratio IC50 [20]: 28.2
IC50 (Cholinesterase [21]): 528 µM
IC50 (Acetylcholinesterase [22]; read-out: IC50): 18.7 µM
IC50 (Acetylcholinesterase [22]; read-out: pIC50 (converted)): 19.1 µM
